How the values were obtained:
Type in all cases: functional, cell-based
MDA-MB-435 = experiment: Cytotoxicity against human MDA-MB-435 cells after 72 hrs by cell proliferation assay
Procedure, shortened: (§1)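 Cells from ATCC grown at 37 °C, 5% CO2 in RPMI 1640 with 10% FBS, penicillin 100 units/mL, streptomycin 100 μg/mL. Log-phase cells trypsinized, washed twice, seeded at 5000/well, left overnight. DMSO-dissolved samples tested at 20, 4, 0.8, 0.16, 0.032 μM (final DMSO 0.5%) for 72 h at 37 °C. Viable cells read by MTS-type absorbance assay; IC50 relative to DMSO control.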

[1] = Cytotoxicity against human OVCAR3 cells after 72 hrs by cell proliferation assay; settings: ovcar-3; procedure, shortened: as §1
MDA-MB-231 = experiment: Cytotoxicity against human MDA-MB-231 cells after 72 hrs by cell proliferation assay; procedure, shortened: as §1

SMILES | IC50 (MDA-MB-435; mda-mb-435) | IC50 [1] | IC50 (MDA-MB-231) | IC50 (MDA-MB-435; Homo sapiens, MDA-MB-435, 72 h, read-out: IC50) [µM]
C[C@]12C(=O)OC[C@@]3(CC[C@@H]1O)[C@@H]1CC(=O)c4ccoc4[C@@H]1C[C@@H](O)[C@H]32 | Not Active | Not Active | Not Active | 
C[C@@]12C(=O)CC[C@]3(C)[C@@H]4CC[C@@]5(C)[C@@H](O)CO[C@H]5C4=C[C@@H](OC1=O)[C@@H]23 | Not Active | Not Active | Not Active | 
COc1cc2c(c3occc13)[C@@H](O)[C@H]1OC(=O)[C@]3(C)[C@H]1[C@]21CCC3(O)OC1 | Not Active | Not Active | Not Active | 
CO[C@@]12OC[C@@H](O)[C@]1(C)CC[C@@H]1C2=C[C@H]2OC(=O)[C@]3(C)[C@H]2[C@]12CCC3(O)OC2 |  | Not Active | Not Active | 7.04
C[C@]12C(=O)O[C@@H]3Cc4c(cc(O)c5ccoc45)[C@@]4(CCC1(O)OC4)[C@@H]32 | Not Active | Not Active | Not Active | 
